Test results published in ChEMBL document CHEMBL5214894, “Biosynthetic Interrogation of Soil Metagenomes Reveals Metamarin, an Uncommon Cyclomarin Congener with Activity against Mycobacterium tuberculosis” (J Nat Prod, 2021).
In brackets after ≈: the same amount, converted by molar mass.

Experiments:
[1] = tested on: Mycobacterium tuberculosis; experiment: Antimycobacterial activity against multi drug-resistant Mycobacterium tuberculosis 565 assessed as bacterial growth inhibition incubated for 6 days by Alamar blue staining based assay; format: functional; details: Mycobacterium tuberculosis, 565, 144 h; time 6 day
Procedure, shortened: (§1)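 Strains passaged at 37 °C in 7H9 with OADC, 0.2% glycerol and 0.02% tyloxapol to OD600 0.5–0.7, then diluted to OD600 0.005. Final test range 5 to 0.009 μg/mL. Rifampicin control. Incubated 6 days at 37 °C with 5% CO2. Tween 80 and Alamar Blue then added for 24 h. Absorbance read at 570 nm, normalized to 600 nm.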

[2] = tested on: Mycobacterium tuberculosis; experiment: Antimycobacterial activity against multi drug-resistant Mycobacterium tuberculosis 7791 assessed as bacterial growth inhibition incubated for 6 days by Alamar blue staining based assay; format: functional; details: Mycobacterium tuberculosis, 7791, 144 h; time 6 day; procedure, shortened: as §1
[3] = tested on: Mycobacterium tuberculosis; experiment: Antimycobacterial activity against multi drug-resistant Mycobacterium tuberculosis TN800 assessed as bacterial growth inhibition incubated for 6 days by Alamar blue staining based assay; format: functional; details: TN800, 144 h, time 6 day; procedure, shortened: as §1
[4] = tested on: Mycobacterium tuberculosis; experiment: Antibacterial activity against Mycobacterium tuberculosis mc2 6206 harboring mLux plasmid infected in mouse J774.A1 cells assessed as inhibition of bacterial cell viability incubated for 72 hrs by multimode microplate reader analysis; format: functional, organism-based; details: mc2 6206, J774.A1, 72 h
Procedure, shortened: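 Macrophages at (4–5) × 10^5 cells/mL in DMEM/10% FBS, seeded and left to adhere overnight. Infected at MOI 1:10 with mid-log bacteria for 4 h at 37 °C, 5% CO2. Medium supplemented with pantothenate and leucine, each 50 μg/mL. After PBS washes, compound added at 64 to 0.0004 μg/mL for 72 h. Luminescence read-out. IC50 by nonlinear regression. Triplicate; experiment repeated twice.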

C=CC(C)(C)n1cc(C(O)C2NC(=O)[C@H](C(C)C)NC(=O)[C@H](CC(C)C)N(C)C(=O)[C@H](C(C)C)NC(=O)C(C(OC)c3ccccc3)NC(=O)[C@H](C(C)C)NC(=O)C(CC(C)CO)N(C)C2=O)c2ccccc21 (stereo partly specified)
MIC [1]: 0.08 µg/mL (≈ 0.0788 µM) | MIC [2]: 0.08 µg/mL (≈ 0.0788 µM) | MIC [3]: 0.08 µg/mL (≈ 0.0788 µM) | IC50 [4]: 0.71 µg/mL (≈ 0.699 µM)

CO[C@@H](c1ccccc1)[C@H]1NC(=O)[C@H](C)NC(=O)[C@@H](CC(C)CO)N(C)C(=O)C(C(O)c2cn(C(C)(C)[C@@H]3CO3)c3ccccc23)NC(=O)[C@@H]([C@H](C)C=C(C)C)NC(=O)[C@@H](CC(C)C)N(C)C(=O)[C@@H](C(C)C)NC1=O (stereo partly specified)
IC50 [4]: 0.48 µg/mL (≈ 0.46 µM)

CO[C@H]1/C=C/O[C@@]2(C)Oc3c(C)c(O)c4c(O)c(c(/C=N/N5CCN(C)CC5)c(O)c4c3C2=O)NC(=O)/C(C)=C\C=C\[C@H](C)[C@H](O)[C@@H](C)[C@@H](O)[C@@H](C)[C@H](OC(C)=O)[C@@H]1C [RIFAMPIN]
IC50 [4]: 0.08 µg/mL (≈ 0.0972 µM)
